Test results: ChEMBL document CHEMBL1146313, “Design and synthesis of piperidine farnesyltransferase inhibitors with reduced glucuronidation potential” (Bioorg Med Chem, 2007)

assay: Inhibition of human FTase
Outline: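 Human FTase (50 ng purified enzyme) with His6-K-Ras4B (1 µM) and [3H]farnesyl diphosphate (500 nM) in 50 mM Tris-HCl pH 7.7, 5 mM MgCl2, 5 µM ZnCl2, 2 mM DTT, 0.2% octyl-glucoside. Incubated 30 min at room temperature, stopped with SDS. Protein precipitated with cold trichloroacetic acid and filter-collected, then 3H counted. Percent inhibition calculated against DMSO vehicle control.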

Row | SMILES | IC50 [nM]
1 | Cn1cnc(CN2CC[C@@H](c3ccccc3Br)[C@H]([N+](=O)[O-])[C@H]2c2ccccc2)c1 (racemic) | > 500
2 | CCc1ccccc1[C@@H]1CCN(Cc2cccnc2)[C@@H](c2ccccc2)[C@H]1C(=O)O (racemic) | > 500
3 | CCc1ccccc1[C@@H]1CCN(Cc2cccnc2)[C@@H](c2ccccc2)[C@H]1C(C)=O (racemic) | 42
4 | CCc1ccccc1[C@@H]1CCN(Cc2cccnc2)[C@@H](c2ccccc2)[C@H]1C(=O)OC (racemic) | 95
5 | O=[N+]([O-])[C@@H]1[C@@H](c2ccc(O)c(I)c2)N(Cc2cccnc2)CC[C@H]1c1ccccc1Br (racemic) | > 500
6 | COc1cc([C@@H]2[C@@H]([N+](=O)[O-])[C@H](c3ccccc3Br)CCN2Cc2cccnc2)ccc1O (racemic) | 180
7 | CCc1ccccc1[C@@H]1CCN(Cc2cccnc2)[C@H](c2ccc(O)c(N)c2)[C@H]1[N+](=O)[O-] (racemic) | 46
8 | CCNc1cc([C@@H]2[C@@H]([N+](=O)[O-])[C@H](c3ccccc3Br)CCN2Cc2cccnc2)ccc1O (racemic) | 50
9 | CC(=O)Nc1cc([C@H]2[C@H]([N+](=O)[O-])[C@@H](c3ccccc3Br)CCN2Cc2cccnc2)ccc1O (racemic) | 27
10 | Cc1ccc(S(=O)(=O)Nc2cc([C@H]3[C@H]([N+](=O)[O-])[C@@H](c4ccccc4Br)CCN3Cc3cccnc3)ccc2O)cc1 (racemic) | 270
11 | COc1ccc([C@@H]2[C@@H]([N+](=O)[O-])[C@H](c3ccccc3Br)CCN2Cc2cccnc2)cc1 (racemic) | > 500
12 | O=[N+]([O-])[C@@H]1[C@@H](c2ccsc2)N(Cc2cccnc2)CC[C@H]1c1ccccc1Br (racemic) | 36
13 | O=[N+]([O-])[C@@H]1[C@@H](c2cccnc2)N(Cc2cccnc2)CC[C@H]1c1ccccc1Br (racemic) | > 500
14 | CC(C)Nc1cc([C@@H]2[C@@H]([N+](=O)[O-])[C@H](c3ccccc3Br)CCN2Cc2cccnc2)ccc1O (racemic) | 98
15 | CCc1ccccc1[C@@H]1CCN(Cc2cccnc2)[C@H](c2ccc(O)c(NCc3ccccc3)c2)[C@H]1[N+](=O)[O-] (racemic) | 121
16 | O=[N+]([O-])c1cc([C@@H]2[C@@H]([N+](=O)[O-])[C@H](c3ccccc3Br)CCN2Cc2cccnc2)ccc1O (racemic) | > 500
17 | CCc1ccccc1[C@@H]1CCN(Cc2cccnc2)[C@@H](c2ccccc2)[C@H]1C(=O)NC (racemic) | > 500
18 | O=[N+]([O-])[C@@H]1[C@@H](c2ccc3[nH]cnc3c2)N(Cc2cccnc2)CC[C@H]1c1ccccc1Br (racemic) | > 500
19 | CCc1ccccc1[C@@H]1CCN(Cc2cccnc2)[C@@H](c2ccccc2)[C@H]1CO (racemic) | > 500
20 | C=CCOC(=O)[C@H]1[C@H](c2ccccc2CC)CCN(Cc2cccnc2)[C@H]1c1ccccc1 (racemic) | > 500
21 | O=[N+]([O-])[C@@H]1[C@@H](c2ccccc2)N(Cc2cnc[nH]2)CC[C@H]1c1ccccc1Br (racemic) | > 500
22 | N#Cc1ccc(Cn2cncc2CN2CC[C@@H](c3ccccc3Br)[C@H]([N+](=O)[O-])[C@H]2c2ccccc2)cc1 (racemic) | 44

Now those with a lower IC50, led by results:

Row | IC50 [nM] | SMILES
23 | 17 | Cn1cncc1CN1CC[C@@H](c2ccccc2Br)[C@H]([N+](=O)[O-])[C@H]1c1ccccc1 (racemic)
24 | 3.7 | O=[N+]([O-])[C@@H]1[C@@H](c2ccc(O)c(O)c2)N(Cc2cccnc2)CC[C@H]1c1ccccc1Br (racemic)
25 | 14 | COC(=O)Nc1cc([C@H]2[C@H]([N+](=O)[O-])[C@@H](c3ccccc3Br)CCN2Cc2cccnc2)ccc1O (racemic)
26 | 4.6 | CCc1ccccc1[C@H]1CCN(Cc2cccnc2)[C@@H](c2ccc(O)c(NS(C)(=O)=O)c2)[C@@H]1[N+](=O)[O-] (racemic)
27 | 5.9 | CCS(=O)(=O)Nc1cc([C@H]2[C@H]([N+](=O)[O-])[C@@H](c3ccccc3Br)CCN2Cc2cccnc2)ccc1O (racemic)
28 | 3 | NS(=O)(=O)Nc1cc([C@H]2[C@H]([N+](=O)[O-])[C@@H](c3ccccc3Br)CCN2Cc2cccnc2)ccc1O (racemic)
29 | 4.5 | CCc1ccccc1[C@H]1CCN(Cc2cccnc2)[C@@H](c2ccc(O)c(NS(N)(=O)=O)c2)[C@@H]1[N+](=O)[O-] (racemic)
30 | 16 | O=[N+]([O-])[C@@H]1[C@@H](c2ccccc2)N(Cc2cccnc2)CC[C@H]1c1ccccc1Br (racemic)
31 | 12 | CCc1ccccc1[C@@H]1CCN(Cc2cccnc2)[C@H](c2ccc(O)c(NCc3ccncc3)c2)[C@H]1[N+](=O)[O-] (racemic)
32 | 25 | O=[N+]([O-])[C@H]1[C@H](c2ccccc2Br)CCN(Cc2cccnc2)[C@H]1c1ccccn1 (racemic)
33 | 4.3 | CS(=O)(=O)Nc1cc([C@H]2[C@H]([N+](=O)[O-])[C@@H](c3ccccc3Br)CCN2Cc2cccnc2)ccc1O (racemic)
34 | 15 | NC(=O)Nc1cc([C@H]2[C@H]([N+](=O)[O-])[C@@H](c3ccccc3Br)CCN2Cc2cccnc2)ccc1O (racemic)
35 | 13 | Nc1cc([C@@H]2[C@@H]([N+](=O)[O-])[C@H](c3ccccc3Br)CCN2Cc2cccnc2)ccc1O (racemic)
36 | 6.2 | CCc1ccccc1[C@H]1CCN(Cc2cccnc2)[C@@H](c2ccc(O)c(NC(N)=O)c2)[C@@H]1[N+](=O)[O-] (racemic)
37 | 23 | CCc1ccccc1[C@@H]1CCN(Cc2cccnc2)[C@H](c2ccc(O)c(NCc3ccccn3)c2)[C@H]1[N+](=O)[O-] (racemic)
38 | 24 | CCc1ccccc1[C@@H]1CCN(Cc2cccnc2)[C@H](c2ccc(O)c(NCc3cccnc3)c2)[C@H]1[N+](=O)[O-] (racemic)
39 | 5.4 | O=[N+]([O-])[C@@H]1[C@@H](c2ccc(O)cc2)N(Cc2cccnc2)CC[C@H]1c1ccccc1Br (racemic)

assay: Metabolic stability in mouse liver microsomes; format: ADME, Microsome
Outline: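 Compound at 0.0010 mg/mL final was preincubated 5.0 min at 37 °C with mouse liver microsomes (1.0 mg/mL final, 100 mmol/L potassium phosphate, pH 7.4). Reaction was started with NADPH-generating system, NADPH system plus UDPGA (100 mmol/L), or UDPGA alone, then run 30 min at 37 °C. Quenched with acetonitrile internal standard and read by HPLC. Residual ratio is the 30-min concentration divided by the initial concentration.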

Row | Stability | SMILES
40 | Stable | CCc1ccccc1[C@H]1CCN(Cc2cccnc2)[C@@H](c2ccc(O)c(NS(N)(=O)=O)c2)[C@@H]1[N+](=O)[O-] (racemic)
